Most compounds without a hit are left out; they make up all but 3.7% or so of the library.
Kir21 block: blocks the mouse Kir2.1 inward-rectifier potassium channel; HEK293-Kir2.1, FluxOR thallium flux fluorescence; active compounds read low; B-score at 10 µM; hit rate 0.85% among 310,000;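 active means fluorescence ratio B-score at or below minus 3 SD of library scores, with starting-brightness B-score within 2 SD, cut at about -4.2 in these data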;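 further: channel flux triggered by added potassium and thallium sulfate stimulus; B-score of peak minus minimum fluorescence over baseline after thallium stimulus; more negative B-score means stronger Kir2.1 block with less thallium influx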
KCNK9 block: blocks the human KCNK9 two-pore domain potassium channel. Q9NPC2. hit rate 1.2% among 310,000. B-score at 10 µM. HEK293 KCNK9, FluxOR thallium flux fluorescence; active compounds read low;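 active means ratio B-score over 3 SD below the library mean, with starting fluorescence within 5 SD of its mean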;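 further: negative B-score means less thallium flux so channel inhibition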
KCNQ1 pot: human KCNQ1 channel potentiation or activation. CHO-K1 KCNQ1, thallium flux FluxOR fluorescence; active compounds read high. B-score at 10 µM. hit rate 0.35% among 310,000;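 active means fluorescence ratio B-score, a plate-corrected score, at least three library SD, with initial intensity B-score within 5 SD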
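Assay system: CHO-K1 cells stably expressing KCNQ1; Medium: assay buffer with matched DMSO; Also added: K+/Tl+ depolarizing stimulus; Dosing: single dose; Timing: dye 90 min, compound 20 min, room temperature; Measured by: kinetic FluxOR thallium fluorescence, 10-s 1-Hz baseline, 110-s post-stimulus read; Read-out: peak-minus-minimum fluorescence over initial fluorescence, negative-control normalized, B-scored.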
KCNK3 inh: human KCNK3 channel inhibition, primary screen; O14649; CHO-KCNK3 thallium flux, FluxOR fluorescence; active compounds read low; B-score at 10 µM; hit rate 0.84% among 340,000; AID 602410;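 active means B-score under library mean minus 4 SD, starting fluorescence ratio at most library mean plus 5 SD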;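 further: more negative B-score means stronger inhibition of thallium flux through KCNK3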
Target sequence (O14649 whole entry, looked up): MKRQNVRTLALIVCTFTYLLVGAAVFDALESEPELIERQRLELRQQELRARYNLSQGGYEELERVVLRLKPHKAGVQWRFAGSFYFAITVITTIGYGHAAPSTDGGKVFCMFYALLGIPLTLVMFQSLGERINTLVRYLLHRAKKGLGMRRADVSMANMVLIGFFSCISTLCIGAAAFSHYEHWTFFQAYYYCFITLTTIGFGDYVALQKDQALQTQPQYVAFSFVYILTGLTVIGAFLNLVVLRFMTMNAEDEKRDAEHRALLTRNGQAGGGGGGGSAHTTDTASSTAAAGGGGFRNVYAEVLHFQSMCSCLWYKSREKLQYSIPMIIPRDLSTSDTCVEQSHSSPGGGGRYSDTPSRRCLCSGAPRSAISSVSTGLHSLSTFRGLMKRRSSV
hERG rescue: hERG (human) protection from proarrhythmic block; Q12809; activation (rescue from dofetilide block), less the hit threshold, % at 10 µM; AID 1511; hit rate 0.51% among 310,000; CHO-hERG, FluxOR thallium flux, dofetilide IC70 present;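 active means activation above the mean of controls blocked by dofetilide plus 5 SD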;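 further: thallium influx through hERG after potassium depolarization seen as dye fluorescence rise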
KCNQ1 block: human KCNQ1 channel inhibition; hit rate 1.3% among 310,000; CHO-K1 KCNQ1, FluxOR thallium flux fluorescence; active compounds read high; P51787; AID 2642; B-score at 10 µM;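 active means compounds whose thallium flux B-score, printed positive for inhibition, exceeds three library SD while starting fluorescence stays within three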;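 further: channel opened by potassium depolarization with thallium stimulus after 20 min compound exposure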
* = called active by the depositor; i = inactive; x = no result given.

SMILES	Kir21 block	KCNK9 block	KCNQ1 pot	KCNK3 inh	hERG rescue	KCNQ1 block
CCCCn1c(SCC(=O)N(CC)C2CCS(=O)(=O)C2)nc2cc(S(N)(=O)=O)ccc21 (stereo unspecified)	0.18	i	i	i	-13	i
COc1ccc(CCC(=O)Nc2ccc(N3CCOCC3)c(S(=O)(=O)Nc3ccc(OC)cc3)c2)cc1	x	x	x	i	x	x
CC(=O)NCCNc1ccc([N+](=O)[O-])cc1C#N	0.86	i	i	i	5.8*	i
O=C(CCNc1ccc(F)cc1)c1cccc([N+](=O)[O-])c1	-1.3	i	i	i	-18	6*
N#C/C(=C\c1ccc(Sc2ccccc2)o1)c1nc2ccccc2[nH]1	-0.31	i	i	i	-11	i
CN(C(=O)CSc1ncnc2scc(-c3ccccc3)c12)C1CCS(=O)(=O)C1 (stereo unspecified)	-0.44	i	i	i	-9	i
CCOC(=O)C(C)Sc1nc(-c2ccccc2)nc2ccccc12 (stereo unspecified)	1.2	-7.6*	i	i	-16	i
CCCCC(C(=O)NC1CCCC1)N(Cc1ccccc1)C(=O)c1snc(C(N)=O)c1N (stereo unspecified)	1.2	i	i	i	-12	10*
COc1ccc(C2c3ccc4ccccc4c3Oc3ncn(CCN(C)C)c(=N)c32)cc1 (stereo unspecified)	-4.3*	i	i	i	-20	i
Cc1nn2c(c1-c1ccc(Cl)cc1)N=C(c1ccco1)CC2c1ccccc1 (stereo unspecified)	0.37	-6.7*	i	i	-5	7*
Cc1ccc(NC(=O)c2cccs2)cc1	0.06	i	i	i	-3	i
CC[C@]12c3[nH]c4ccc(Cl)cc4c3CCN1C(=O)[C@@H](CC(=O)NCCC1=CCCCC1)C[C@@H]2C(=O)N1CCN(C(=O)c2ccco2)CC1	x	x	x	i	x	x
CC(=O)NCC(=O)N1CCCC(C(=O)c2ccc(Oc3ccccc3)cc2)C1 (stereo unspecified)	1.1	i	i	i	-10	i
O=S(=O)(O)c1ccc(N=Nc2ccccc2)cc1	2	i	i	i	-2	i
O=C(N/N=C/c1cn(-c2ccccc2)nc1-c1cccnc1)c1ccc(F)cc1	-1.8	i	i	i	-10	i
CCOC(=O)COc1c(Cl)cc(/C=C2\N=C(C)OC2=O)cc1OC	-1.1	i	i	i	-11	i
CCCCCCc1cc2cc(C(=O)Nc3ccccc3OC)c(=O)oc2cc1O	2.1	i	i	i	-4	i
CN1C(=O)NC(c2ccccc2[N+](=O)[O-])C2=C1CCCC2=O (stereo unspecified)	-1.8	i	i	i	-15	6*
Cc1cc(Br)cc(/C=N/NC(=O)c2ccc3c(c2)OCO3)c1O	1.1	i	i	i	-5	8*
CCOC(=O)C1(CCOc2ccccc2)CCN(Cc2cc(OC)c3c(c2)OCO3)CC1	-1.3	i	i	i	-18	i
Cc1sc(NC(=O)c2ccco2)c(C(c2cccnc2)N2CCN(c3ccc(F)cc3)CC2)c1C (stereo unspecified)	-0.43	-6.6*	i	-12*	-12	8*
COc1ccc(NC(=O)Nc2cc(C)ccc2F)cc1	-0.72	i	i	i	5.1*	i
CC(C)OCCCNC(=O)C1CC(=O)N(CCc2ccccc2)C1 (stereo unspecified)	-6	i	i	i	-5	i
CCOC(=O)C1=C(C(=O)OCC)N(CC2CCCCC2)CCC1=O	x	x	x	i	x	x
COc1ccc(OC)c(C(c2nnnn2C2CCCC2)N2CCN(c3ccccc3F)CC2)c1 (stereo unspecified)	0.38	-8.9*	i	i	-7	i
SMILES	Kir21 block	KCNK9 block	KCNQ1 pot	KCNK3 inh	hERG rescue	KCNQ1 block
Cc1ccc(-n2c(C)nc3c(cnn3-c3ccc(F)cc3)c2=O)cc1C	-0.1	i	i	i	-3	i
O=C(c1ccccc1)n1ccc(-c2cnc(-c3ccccc3)s2)n1	0.9	i	i	i	-9	i
COc1ccc(NC(=O)CN2CCN(C3c4ccccc4-c4ccccc43)CC2)cc1	0.01	i	8*	i	-15	i
COc1cccc(OC)c1C(=O)OCc1c(-c2ccccc2)ncc2ccccc12	x	x	x	i	x	x
CC(C)(C)NC(=O)NC(=O)COC(=O)c1c(F)cccc1Cl	1.6	i	i	i	-7	i
CCc1ccccc1NC(=O)CN(C1CCCCC1)S(C)(=O)=O	-2.4	i	i	i	0	i
CCN(CC(=O)Nc1ccc(NC(C)=O)cc1)C(=O)c1cccc(N2C(=O)c3ccccc3C2=O)c1	x	x	x	i	x	x
O=C(O)CCCNC(=O)c1nn(Cc2ccccc2)c(=O)c2ccccc12	-0.12	i	i	i	2	i
CCOC(=O)C1=C(C)N=C2SCCC(=O)N2[C@@H]1c1cccs1	-4.3*	i	i	i	-5	i
O=C(Nc1cc(Cl)ccc1-n1cncn1)c1ccc([N+](=O)[O-])o1	-0.04	i	i	i	-8	i
CC(=O)Nc1cccc(-c2nnc(-c3ccccc3)o2)c1	-1.2	i	i	i	-14	i
Cc1cc(C)c(S(=O)(=O)NCC(c2ccco2)N2CCc3ccccc3C2)c(C)c1 (stereo unspecified)	0.04	-6.8*	i	i	-3	i
CCOC(=O)c1cc(-c2ccc(F)cc2)n(CCC(=O)NC2CCN(Cc3ccccc3)CC2)c1C	-4.6*	i	i	i	-12	i
CC(C)NCCCOc1ccc(C(C)(C)c2ccccc2)cc1	-2.4	i	i	i	1	i
CCCN(Cc1ccccc1)C(=S)Nc1ccc(SC(F)F)cc1	0.03	i	i	i	-10	6*
CC(=O)OCC(=O)[C@@]1(OC(C)=O)[C@@H](C)C[C@H]2[C@@H]3C[C@H](F)C4=CC(=O)C=C[C@]4(C)[C@@]3(F)[C@@H](O)C[C@@]21C	-0.94	i	29*	i	-11	i
Cc1cccc(NC(=S)NCC(c2ccccc2)N(C)C)c1 (stereo unspecified)	-0.93	i	i	i	-17	i
CCN(CC)CCCCN1c2ccccc2Sc2ccccc21	-5.8*	i	i	i	-14	i
O=C(Cc1ccccc1)Nc1ccccc1Sc1ccccc1	-9.2*	i	i	i	-5	i
CCCc1nc2ccc(NC(=O)c3cccs3)cc2c(=O)n1Cc1ccccc1Cl	-1.1	-6.8*	i	i	-6	i
CCCN(CC(=O)Nc1ccccc1Br)CC(=O)Nc1ccc(F)c(F)c1F	-0.63	-7*	i	i	-8	i
N#CC1=C(N)NC(SCc2ccc(F)cc2)=C(C#N)C12CCCCC2	-4.4*	i	i	i	-26	i
CC(=O)Nc1nnc(CCS(=O)(=O)c2ccc(C)cc2)s1	1.5	i	i	i	-8	i
COc1cccc(N=C2NC(=O)/C(=C/c3cc([N+](=O)[O-])ccc3O)S2)c1	-0.36	i	i	i	-10	7*
CC1C(c2ccc3c(c2)OCO3)c2cc3c(cc2OC1N1CCOCC1)OCO3 (stereo unspecified)	x	x	x	i	x	x
O=C(Nc1nc(-c2cccs2)cs1)c1cccc(S(=O)(=O)N2CCCCC2)c1	0.8	-6.6*	i	i	-10	i

Screening results as filed in PubChem.
